This is an account of results in ChEMBL document CHEMBL5247635 (Eur J Med Chem, 2022).

The source made the active and inactive calls. No cut-off for these calls is given here.

The subject of data set [1] is Leishmania infantum. The experiment in a line: Antileishmanial activity against Leishmania infantum promastigotes assessed as reduction in parasite growth at 5 mM treated for 72 hrs. It counts as functional, organism-based.
In data set [2] the test system is Leishmania infantum. The experiment in a line: Antileishmanial activity against H2O2-induced Leishmania infantum promastigotes assessed as reduction in non-protein thiol content at 5 mM treated for 72 hrs by CMF diacetate probe based flow cytometry relative to control. It counts as functional. Also on record: scale not given: the % may be the effect or the level left. A digest of the protocol: (§1)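 Promastigotes grown in RPMI-1640 with 10% FCS and 25 mM HEPES pH 7.2 at 26 °C. Treatments were 75 µM for 1 h, 5 mM BSO for 72 h, or both combined; vehicle served as control. Some parasites were also H2O2-treated. Non-protein thiols read by flow cytometry as CMF diacetate green fluorescence in PI-excluding live parasites. Means of nine independent experiments with 99.0% confidence intervals.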

Data set [3] can be described thus: Thermodynamic aqueous solubility of compound at 25 degreeC measured after 24 hrs by HPLC analysis. The following applies: buffer, read-out: Therm_solubility. It counts as physicochemical. A digest of the protocol: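 Excess compound was suspended in water (pH 5.5), sonicated 10 min, equilibrated overnight at room temperature, and centrifuged. Supernatant was diluted and quantified by HPLC (UV 254 nm) against a five-point standard curve (10–500 µM).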

For data set [4], the target named is T1, Trypanothione reductase (Leishmania infantum, UniProt A4HSF7). As to the kind of experiment: Inhibition of HIS-tagged recombinant Leishmania infantum TryR oxidoreductase activity expressed in Escherichia coli in the presence of NADPH by spectrophotometry based DTNB-coupled assay. The method, boiled down:
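HIS-tagged LiTryR was used in a DTNB-coupled assay at 26 °C. Buffer: 40 mM HEPES pH 7.5, 1 mM EDTA, 30 µM NADP+, 25 µM DTNB, 150 µM NADPH, 1.75% DMSO. Standard runs used 1 µM TS2 and 7 nM enzyme; cross-species runs used 50 µM TS2 and 0.5 nM enzyme. Started with NADPH + TS2; TNB read at 412 nm. Compounds were screened at 75 µM first. Three independent experiments.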

Data set [5] has as its target Trypanothione reductase (Trypanosoma brucei brucei, UniProt P39051). As to the kind of experiment: Inhibition of HIS-tagged recombinant Trypanosoma brucei TryR oxidoreductase activity expressed in Escherichia coli in the presence of NADPH by spectrophotometry based DTNB-coupled assay. The method, boiled down: (§2)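 HIS-tagged TryR from each species was expressed in E. coli. Activity was read by DTNB-coupled assay at 26 °C in 40 mM HEPES pH 7.5, 1 mM EDTA, 30 µM NADP+, 25 µM DTNB, 150 µM NADPH, 1.75% DMSO. Conditions were 50 µM TS2 and 0.5 nM enzyme; reaction started with NADPH + TS2. TNB absorbance at 412 nm. Three independent experiments.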

Data set [6] addresses Trypanothione reductase (Trypanosoma cruzi, UniProt P28593). As to the kind of experiment: Inhibition of HIS-tagged recombinant Trypanosoma cruzi TryR oxidoreductase activity expressed in Escherichia coli in the presence of NADPH by spectrophotometry based DTNB-coupled assay. A digest of the protocol: as §2
Data set [7] addresses Trypanothione reductase (Trypanosoma congolense, UniProt P13110). The experiment in a line: Inhibition of HIS-tagged recombinant Trypanosoma congolense TryR oxidoreductase activity expressed in Escherichia coli in the presence of NADPH by spectrophotometry based DTNB-coupled assay. The method, boiled down: as §2
Data set [8] deals with T1, Trypanothione reductase. As to the kind of experiment: Competitive inhibition of HIS-FLAG-tagged recombinant Leishmania infantum TryR expressed in Escherichia coli using TS2 substrate assessed as inhibition constant in the presence of NADPH by spectrophotometry based DTNB-coupled assay.
Data set [9] deals with T1, Trypanothione reductase. The experiment in a line: Competitive inhibition of HIS-FLAG-tagged recombinant Leishmania infantum TryR expressed in Escherichia coli assessed as dissociation constant by SPR assay.
The test system of data set [10] is Leishmania infantum. The experiment in a line: Antileishmanial activity against Leishmania infantum MCAN/ES/89/IPZ229/1/89 axenic amastigotes assessed as reduction in parasite viability treated for 24 hrs by PI staining based flow cytometry. It counts as functional, organism-based. Conditions: MCAN/ES/89/IPZ229/1/89, 24 h. The method, boiled down: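 Axenic amastigotes were seeded from log-phase cultures at 10^5 parasites/mL in M199-based medium at pH 5.4. They were derived from promastigotes by 3 days at 37 °C. Compounds at 2.3–75 µM for 24 h at 37 °C. Viability read by propidium iodide flow cytometry. EC50 ± SE from three independent experiments, each in triplicate.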

Data set [11] in a line: Cytotoxicity against human HepG2 cells assessed as reduction in cell proliferation treated for 24 hrs by crystal violet staining based analysis. It is filed as toxicity.
Data set [12] in a line: Selectivity index, ratio of CC50 for human HepG2 cells to EC50 for Leishmania infantum MCAN/ES/89/IPZ229/1/89 axenic amastigotes. It counts as toxicity. The following applies: read-out: Ratio CC50/EC50.
The target in data set [13] is T1, Trypanothione reductase. As to the kind of experiment: Disruption of HIS-FLAG-tagged recombinant Leishmania infantum TryR dimerization expressed in Escherichia coli Rossetta BL21 (DE3) cells incubated for 16 hrs by ELISA analysis. The method, boiled down:
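400 nM HIS-FLAG-tagged LiTryR (co-purified with HIS-tagged LiTryR as heterodimer) incubated with compound (3.1–75 μM) in 50 mM Tris pH 8.0, 300 mM NaCl, 16 h, 37 °C with vigorous shaking; centrifuged, supernatant captured on α-FLAG plates, detected with HRP-α-HIS antibody and o-phenylenediamine, A490. Signal normalized to DMSO; IC50 by nonlinear regression; triplicate, three independent experiments.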

Data set [14] concerns Leishmania infantum. As to the kind of experiment: Antileishmanial activity against GFP-expressing Leishmania infantum intracellular amastigotes infected in human THP-1 derived macrophage cells assessed as reduction in parasite viability measured for 72 hrs by resazurin/alamar blue fluorometric assay. It counts as functional, organism-based. The method, boiled down:
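Human THP-1-derived macrophages infected with GFP-expressing L. infantum amastigotes; compounds at 2.3–75 µM, infected cells monitored for 72 h. EC50 ± SE from three independent experiments.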

Data set [15] can be described thus: Cytotoxicity against human HepG2 cells assessed as reduction in cell proliferation measured after 72 hrs by crystal violet staining based analysis. It is filed as toxicity.
Data set [16] is described as follows: Selectivity index, ratio of CC50 for human HepG2 cells to EC50 for GFP-expressing Leishmania infantum intracellular amastigotes infected in human THP-1 derived macrophage cells. It counts as toxicity, cell-based. Conditions: read-out: Ratio CC50/EC50.
In data set [17] the test system is Leishmania infantum. The experiment in a line: Antileishmanial activity against Leishmania infantum promastigotes assessed as reduction in non-protein thiol content at 75 uM incubated for 1 hrs by CMF diacetate probe based flow cytometry relative to control. It is filed as functional. Also on record: scale not given: the % may be the effect or the level left. A digest of the protocol:
as §1

In data set [18] the test system is Leishmania infantum. As to the kind of experiment: Antileishmanial activity against Leishmania infantum promastigotes assessed as reduction in total thiol content at 75 uM treated for 1 hr by CMF diacetate probe based flow cytometry relative to control. It is filed as functional. Also on record: scale not given: the % may be the effect or the level left. A digest of the protocol: as §1

For data set [19], the system named is Leishmania infantum. The experiment in a line: Antileishmanial activity against H2O2-induced Leishmania infantum promastigotes assessed as reduction in non-protein thiol content at 75 uM treated for 1 hr in presence of BSO by CMF diacetate probe based flow cytometry relative to control. Also on record: scale not given: the % may be the effect or the level left. It counts as functional. The method, boiled down:
as §1

The target of data set [20] is Trypanothione reductase (Leishmania infantum) (UniProt A4HSF7). As to the kind of experiment: Mixed non-competitive inhibition of Leishmania infantum TryR using TS2 as substrate assessed as increase in apparent inhibition constant of initial EI complex by plot analysis. The method, boiled down:
(§3)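 Final assay: 40 mM HEPES pH 7.5, 1 mM EDTA, 300 µM NADPH, 60 µM NADP+, 150 µM DTNB, 3.1–100 µM TS2, 1.04% DMSO, 0.5 nM LiTryR, with serially diluted inhibitor. Enzyme was added last by automated dispenser to avoid preincubation. Progress curves were read at 412 nm at 26 °C; initial and steady-state velocities were fitted to kinetic models. Three independent experiments.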

The target is the same in data set [21]. The experiment in a line: Time-dependent inhibition of Leishmania infantum TryR using TS2 as substrate assessed as decrease in initial velocity rate at fixed TS2 concentration. A digest of the protocol: as §3
Data set [22] shares this target. The experiment in a line: Time-dependent inhibition of Leishmania infantum TryR using TS2 as substrate assessed as decrease in final steady-state velocity at fixed TS2 concentration. The method, boiled down: as §3
Data set [23] has the same target. The experiment in a line: Mixed non-competitive inhibition of Leishmania infantum TryR using TS2 as substrate assessed as increase in apparent inhibition constant of high affinity EI complex by plot analysis. A digest of the protocol:
as §3

In data set [24] the target is T1, Trypanothione reductase. The experiment in a line: Mixed non-competitive inhibition of Leishmania infantum TryR using TS2 as substrate assessed as inhibition constant of first equilibrium by plot analysis. A digest of the protocol:
as §3

The target in data set [25] is T1, Trypanothione reductase. The experiment in a line: Mixed non-competitive inhibition of Leishmania infantum TryR using TS2 as substrate assessed as inhibition constant of two-step induced-fit mechanism by plot analysis. The method, boiled down:
as §3

T1 sequence (A4HSF7 whole entry): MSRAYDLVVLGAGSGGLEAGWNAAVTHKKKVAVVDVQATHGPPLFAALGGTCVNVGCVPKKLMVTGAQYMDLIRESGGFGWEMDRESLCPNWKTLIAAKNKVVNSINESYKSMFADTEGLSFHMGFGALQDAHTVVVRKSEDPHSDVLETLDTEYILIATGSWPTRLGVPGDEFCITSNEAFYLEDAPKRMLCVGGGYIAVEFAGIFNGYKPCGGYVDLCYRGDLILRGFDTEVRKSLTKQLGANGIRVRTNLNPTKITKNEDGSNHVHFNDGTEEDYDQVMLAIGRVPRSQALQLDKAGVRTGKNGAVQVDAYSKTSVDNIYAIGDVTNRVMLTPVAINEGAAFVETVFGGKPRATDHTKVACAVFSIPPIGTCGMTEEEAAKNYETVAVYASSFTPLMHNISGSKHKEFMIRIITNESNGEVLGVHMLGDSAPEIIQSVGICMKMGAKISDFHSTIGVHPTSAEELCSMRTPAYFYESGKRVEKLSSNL
Trypanothione reductase (Leishmania infantum), sequence (A4HSF7 as listed by the source): as the sequence (A4HSF7 whole entry) above
Trypanothione reductase (Trypanosoma brucei brucei, UniProt P39051), sequence (P39051 whole entry): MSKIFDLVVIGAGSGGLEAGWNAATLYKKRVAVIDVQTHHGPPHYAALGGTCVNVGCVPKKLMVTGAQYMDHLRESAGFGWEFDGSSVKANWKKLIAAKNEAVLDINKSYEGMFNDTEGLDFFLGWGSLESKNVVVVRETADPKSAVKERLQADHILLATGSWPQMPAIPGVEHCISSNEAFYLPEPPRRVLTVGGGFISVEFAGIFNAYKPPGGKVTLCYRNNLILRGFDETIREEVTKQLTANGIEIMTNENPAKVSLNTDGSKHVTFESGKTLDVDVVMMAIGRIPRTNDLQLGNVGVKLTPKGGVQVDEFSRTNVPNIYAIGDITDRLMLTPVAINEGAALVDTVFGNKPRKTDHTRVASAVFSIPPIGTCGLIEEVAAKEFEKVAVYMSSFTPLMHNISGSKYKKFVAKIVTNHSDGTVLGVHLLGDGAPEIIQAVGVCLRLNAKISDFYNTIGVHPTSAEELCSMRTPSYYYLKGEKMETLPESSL
Trypanothione reductase (Trypanosoma cruzi, UniProt P28593), sequence (P28593 whole entry): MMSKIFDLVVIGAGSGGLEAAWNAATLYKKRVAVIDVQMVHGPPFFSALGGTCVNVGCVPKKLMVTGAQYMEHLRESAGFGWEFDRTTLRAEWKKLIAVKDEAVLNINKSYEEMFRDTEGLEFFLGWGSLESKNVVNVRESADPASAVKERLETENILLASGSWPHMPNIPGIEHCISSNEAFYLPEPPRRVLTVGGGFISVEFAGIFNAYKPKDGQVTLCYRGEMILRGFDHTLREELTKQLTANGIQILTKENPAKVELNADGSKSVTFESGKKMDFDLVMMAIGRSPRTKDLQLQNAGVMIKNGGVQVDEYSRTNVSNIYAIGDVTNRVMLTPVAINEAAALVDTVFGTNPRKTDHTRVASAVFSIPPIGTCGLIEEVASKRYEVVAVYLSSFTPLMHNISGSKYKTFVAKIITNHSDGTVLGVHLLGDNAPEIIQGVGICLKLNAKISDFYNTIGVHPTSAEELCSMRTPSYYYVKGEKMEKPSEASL
Trypanothione reductase (Trypanosoma congolense, UniProt P13110), sequence (P13110 whole entry): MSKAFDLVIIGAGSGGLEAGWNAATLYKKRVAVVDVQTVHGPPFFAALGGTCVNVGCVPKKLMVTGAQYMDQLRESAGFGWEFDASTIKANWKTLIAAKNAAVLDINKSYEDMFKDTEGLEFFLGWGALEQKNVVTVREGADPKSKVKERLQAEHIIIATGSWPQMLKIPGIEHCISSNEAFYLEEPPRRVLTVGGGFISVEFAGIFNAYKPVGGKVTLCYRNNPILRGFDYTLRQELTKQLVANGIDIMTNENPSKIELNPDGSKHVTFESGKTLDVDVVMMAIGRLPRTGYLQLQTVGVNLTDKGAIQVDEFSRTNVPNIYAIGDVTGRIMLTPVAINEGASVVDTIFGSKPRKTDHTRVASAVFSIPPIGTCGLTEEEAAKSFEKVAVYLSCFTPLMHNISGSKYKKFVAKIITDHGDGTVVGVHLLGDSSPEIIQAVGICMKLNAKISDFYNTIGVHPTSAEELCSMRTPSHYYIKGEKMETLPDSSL

Regarding `CCCCS(=N)(=O)CCC(N)C(=O)O` (racemic) [BUTHIONINE SULFOXIMINE], the result in the data set with Leishmania infantum [1] was inactive. Besides, in the data set on Leishmania infantum [2], the Activity amounted to 50%.
For `C[n+]1nn(-c2ccc(-c3nc(CCc4ccccc4)cs3)c(OCCN3CCNC3=O)c2)cc1CCCCN.O=C(O)C(F)(F)F.O=S(=O)([O-])C(F)(F)F`, the solubility thermodynamic at 24 h in [3] is more than 15.9 mg/mL. Also, the IC50 at Trypanothione reductase [4] was found to be 9.4 µM; at Trypanothione reductase [5], 26.9 µM; at Trypanothione reductase [6] it was 48.5 µM; at Trypanothione reductase [7], 18.7 µM. Moreover, the Ki at Trypanothione reductase [8] amounted to 7.3 µM. Also, the equilibrium dissociation constant (Kd) at Trypanothione reductase [9] worked out at 1 µM. Further, in the data set on Leishmania infantum [10], the EC50 is 66.6 µM. Also, the CC50 at 24 h in [11] was more than 75 µM. Moreover, in data set [12], the selectivity ratio is more than 1.1.
Regarding `C[n+]1nn(-c2ccc(-c3nc(CCc4ccc(-c5ccccc5)cc4)cs3)c(OCCN3CCNC3=O)c2)cc1CCCCN.O=C(O)C(F)(F)F.O=S(=O)([O-])C(F)(F)F`, in data set [3], the solubility thermodynamic at 24 h was 12.4 mg/mL. Moreover, the IC50 at Trypanothione reductase [4] was determined as 5.2 µM; at Trypanothione reductase [13] it was 10.3 µM; on Trypanothione reductase [5], 4.9 µM; at Trypanothione reductase [6] it was 9.2 µM; on Trypanothione reductase [7], 3.6 µM. In addition, the EC50 with Leishmania infantum [10] stood at 11.6 µM; with Leishmania infantum [14], 8.7 µM. The CC50 at 24 h in data set [11] is more than 75 µM. Moreover, the selectivity ratio in [12] was more than 6.5; in data set [16], more than 8.6. For the same compound, the CC50 at 72 h in [15] is more than 75 µM. For the same compound, the values for the Activity in the data set on Leishmania infantum [17], in the data set with Leishmania infantum [18] and in the data set on Leishmania infantum [19] were 20%, 15% and 50%, respectively. The inhibition entry in data set [20], in data set [21], in data set [22] and in data set [23] was “Active” each time. Besides, the Ki was 1.2 µM at Trypanothione reductase [24] and 0.2 µM on Trypanothione reductase [25].
